Compound activity: PubChem, The Scripps Research Institute Molecular Screening Center
OXTR potentiate = potentiators of human oxytocin receptor | P30559 | CHO-OTR cells, Fluo-8 calcium fluorescence, potentiator mode; 0% = oxytocin EC15, 100% = EC100 | activation, % at 3 µM | 0.061% of 320,000 active | AID 2445;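 active = activation above that plate's cutoff, the mean activation of tested compounds plus 3 SD, cut at about 6.6% in these data, passing the limit was not always enough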
Target sequence (P30559 whole entry, looked up): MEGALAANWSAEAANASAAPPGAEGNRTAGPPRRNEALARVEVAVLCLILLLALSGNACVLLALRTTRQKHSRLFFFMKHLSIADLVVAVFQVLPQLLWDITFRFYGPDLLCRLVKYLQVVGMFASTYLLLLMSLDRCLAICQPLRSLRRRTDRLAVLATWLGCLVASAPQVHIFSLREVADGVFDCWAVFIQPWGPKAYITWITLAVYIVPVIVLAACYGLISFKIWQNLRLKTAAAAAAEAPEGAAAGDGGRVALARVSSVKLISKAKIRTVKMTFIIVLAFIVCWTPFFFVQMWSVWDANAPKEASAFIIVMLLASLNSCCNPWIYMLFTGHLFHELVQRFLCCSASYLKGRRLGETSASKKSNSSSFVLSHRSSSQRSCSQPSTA
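Dosing: Single dose, 3.0 µM nominal final compound concentration | Material: Human OTR in CHO cells | Technique: Kinetic Fluo-8 calcium fluorescence | Benchmarks: EC15 oxytocin alone as 0%, 75 nM oxytocin as 100% | Probe or stimulus: Oxytocin at about EC15, sub-maximal agonist stimulus | Incubation: Compound 6 min at room temperature before oxytocin, 100 s read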
V1R ag counter = V1a receptor agonism, counter-screen for OXTR agonists. P37288. CHO-V1R cells, Fluo-8 calcium fluorescence, agonist mode; 0% DMSO, 100% 3 nM vasopressin. activation, % at 3 µM. 0.25% of 320,000 active. AID 2797;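 active = activation above the mean activation of all tested compounds plus 3 SD, per screening run, cut at about 20% in these data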;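 also: signal is peak over basal fluorescence ratio across a 100 second FLIPR read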
zfTRPN1 agonist = zebrafish TRPN1 (NompC) channel agonism | HEK293 zebrafish TRPN1-YFP, Fluo-8 calcium fluorescence; 100% = response to 87 µM carbachol | activation, % at 3 µM | 0.18% of 220,000 active;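 active = activation above its plate's cutoff, the mean activation of test wells on that plate plus 3 SD, cut at about 19% in these data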
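Material: zebrafish TRPN1-YFP in HEK293 cells; Doses: single test compound dose, 3 µM nominal, 0.3% DMSO; Timing: dye loading 1 h at 37 °C, then 30 min room temperature; Technique: intracellular calcium fluorescence with Fluo-8; Benchmarks: high carbachol 87 µM, low DMSO alone.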
TRPML3 agonist = human mucolipin-3 channel agonism. Q8TDD5. HEK293 TRPML3-YFP, Fluo-8 calcium fluorescence; 100% = the carbachol control signal. activation, % at 3 µM. 0.29% of 220,000 active. AID 1448;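 active = activation above its plate's cutoff, the mean activation of the plate's test wells plus 3 SD, cut at about 12% in these data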
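Material: TRPML3-YFP stable HEK293 cells | Dosing: One concentration, 3 µM nominal, 0.3% DMSO | Timing: 125 s total fluorescence read per well | Technique: Fluo-8 calcium dye fluorescence, ex 470-495, em 515-575 nm | Measure: Percent activation from peak-to-basal fluorescence ratio, scaled between DMSO and carbachol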
OXTR agonist = human OXTR agonism; AID 2435; 0.32% of 320,000 active; CHO-OTR cells, Fluo-8 calcium fluorescence; normalized: DMSO 0%, oxytocin 100%; activation, % at 3 µM;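 active = activation above the mean of all tested compounds plus 3 SD, cutoff set per screening run, cut at about 20% in these data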;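 also: peak over basal fluorescence ratio from a 100 s FLIPR kinetic read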
A number is an active result; n = inactive; x = not tested or not shown. In the library only some 0.58% were active in any assay of this set; here they are far more common.

SMILES	OXTR potentiate	V1R ag counter	zfTRPN1 agonist	TRPML3 agonist	OXTR agonist
CC(C)(C)NC(=O)NC(=O)COC(=O)CNS(=O)(=O)c1ccc(Br)cc1Cl	n	n	n	n	n
CCC(C)Oc1nc(C)cc(C)c1S(=O)(=O)c1ccccc1C (configuration not stated)	n	n	n	42	n
O=C(Cc1ccc(Cl)cc1)Nc1cc(S(=O)(=O)N2CCOCC2)ccc1N1CCCC1	n	n	n	n	n
CC[C@H](C)[C@H](NC(=O)CNC(=O)COc1cc2c(c3oc(=O)cc(C)c13)CCC(C)(C)O2)C(=O)O	n	n	x	x	n
O=C(NCc1ccc(F)cc1)c1cccc2c1C(=O)c1ccc(N3CCC(Cc4ccccc4)CC3)cc1S2(=O)=O	n	27	x	x	20
O=C(Nc1ccccc1)c1ccccc1NS(=O)(=O)c1ccc(Cl)s1	n	n	29	16	n
Cc1cccn2cc(CNC(=O)C3CCCCC3)nc12	n	n	n	n	n
COc1cccc(CNc2ccccc2O)c1OCc1ccccc1F	n	n	n	n	n
COc1cc(O)oc1C=Nc1ccc(C(=O)O)cc1	n	n	n	n	n
CCOC(=O)N1CCN(C(=O)COC(=O)CN(C)S(=O)(=O)c2ccc(NC(C)=O)cc2)CC1	n	n	x	x	n
CC1CCN(C(=O)C2CCN(S(=O)(=O)c3cnc[nH]3)CC2)CC1	n	n	n	n	n
Cc1ccc(C(=O)Sc2cccccc2=O)cc1	n	n	x	x	n
CN(C(=O)c1cncc(Br)c1)C1C2CC3CC(C2)CC1C3 (configuration not stated)	n	n	x	x	n
NC(=O)c1ccc(NC(=O)COC(=O)c2cc3ccccc3cc2O)cc1	n	n	x	x	n
CC(=O)Nc1ccc(Sc2ncccc2C(=O)Nc2ccc(F)cc2)cn1	n	70	46	35	79
CCOC(=O)c1c(C)[nH]c(C)c1C(=O)CN1C(=O)NC2(CCCCCC2)C1=O	n	n	x	x	n
O=C(NCc1ccccc1C(F)(F)F)c1cccc2c1C(=O)c1ccc(N3CCCCC3)cc1S2(=O)=O	n	25	x	x	24
Cc1ccc(Cl)cc1NC(=O)CC(O)(C(F)(F)F)C(F)(F)F	n	n	20	13	n
COc1cc2c(cc1OC)C(c1ccccc1[N+](=O)[O-])N(C(C)=O)CC2 (configuration not stated)	n	n	x	x	n
COc1ccccc1-c1cc(C(=O)NC2CCN(C)CC2)c2ccc(Cl)c(C)c2n1	n	n	x	x	20
Cc1ccc(NC(=O)C2CCC(CNC(=O)[C@@H]3Cc4ccccc4CN3)CC2)cc1 (some centres not stated)	n	n	x	x	n
Cc1onc(-c2ccccc2)c1C(=O)NCc1ccco1	n	n	n	n	n
C/C(Cl)=C\Cn1c(N2CCCC2)nc2c1c(=O)n(C)c(=O)n2C	n	n	x	x	n
O=C(NCc1ccccc1)C1CCC(=O)N(CCN2CCOCC2)C1 (configuration not stated)	n	n	x	x	n
CCCn1c(=O)c(C(=O)NNC(=O)c2ccccc2Cl)c(O)c2ccccc21	n	30	x	x	40
SMILES	OXTR potentiate	V1R ag counter	zfTRPN1 agonist	TRPML3 agonist	OXTR agonist
COc1ccc(C(=O)NC(=S)NNC(=O)c2cccc(C)c2)cc1	n	95	x	x	70
CCCCNc1cc(C)nc(NCc2ccccc2)n1	n	27	n	n	30
N#C/C(=C\c1c(F)cccc1Cl)S(=O)(=O)c1ccccn1	n	n	n	n	n
O=C1C(Cl)=C(NC2CCCCC2)C(=O)N1Cc1ccccc1	n	n	n	n	n
O=C(/C=C/c1cccs1)NC(=S)NNC(=O)c1ccccc1O	n	n	21	14	n
O=C(Nc1c(F)cccc1F)C1CCN(C(=O)c2cccs2)CC1	n	n	x	x	n
N#C/C(=N\Nc1ccc(Cl)c(Cl)c1)C(=O)C1CC1	n	n	20	n	n
